Results taken from ChEMBL document CHEMBL1140190, “Phenolic constituents of Amorpha fruticosa that inhibit NF-kappaB activation and related gene expression” (J Nat Prod, 2008).
Active and inactive are the calls of the source. The calls are words filed in the database; no cut-off is given here.

What was measured:
[1] = Inhibition of TNF-alpha-induced NF-kappaB activation in human HeLa cells by SEAP reporter gene assay; format: cell-based
In short: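 HeLa cells transiently transfected with an 8×κB-SEAP reporter plasmid, seeded at 5 × 10^4 cells/well, 3 h at 37 °C. Compounds in DMSO (final 0.01%) with TNF-α 10 ng mL-1 for 24 h. Supernatant heat-treated 65 °C 10 min, substrate p-nitrophenyl phosphate, 37 °C 4 h, absorbance 405 nm. Means ± SD, three experiments.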

[2] = Inhibition of LPS-induced NF-kappaB activation in mouse RAW264.7 cells by SEAP reporter gene assay; format: cell-based
In short: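 RAW264.7 cells transiently transfected with a plasmid carrying eight κB elements driving SEAP, seeded at 5 × 10^4 cells/well, 3 h at 37 °C. Compounds in DMSO (final 0.01%) plus LPS 1 µg mL-1 for 24 h. Supernatant heated 65 °C 10 min, then SEAP buffer and p-nitrophenyl phosphate, 37 °C 4 h, OD 405 nm. Means ± SD of three experiments.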

[3] = test system: MCF7; assay: Inhibition of TNF-alpha-induced NF-kappaB DNA binding activity in human MCF7 cells by electrophoretic shift mobility assay; format: cell-based
In short: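 MCF-7 cells at 70% confluence preincubated 30 min with compounds (DMSO final 0.001%), then TNF-α 20 ng mL-1 for 60 min. Nuclear extracts from hypotonic swelling and high-salt extraction, bound 20 min at room temperature to a 32P end-labeled NF-κB oligonucleotide. Excess unlabeled NF-κB and AP-1 oligonucleotides served as competitors.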

[4] = test system: MCF7; assay: Suppression of TNF-alpha-induced expression of iNOS in human MCF7 cells at 3 uM by Western blot analysis; format: functional, cell-based
In short: (§1)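 MCF-7 cells plated at 70% confluence and kept overnight at 37 °C. Compound (DMSO final 0.001%) added for 30 min, then TNF-α 20 ng mL-1 for 24 h. Total lysates run on 10% SDS-PAGE and blotted, primary antibody overnight at 4 °C, ECL detection, α-tubulin as loading control.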

[5] = test system: MCF7; assay: Suppression of TNF-alpha-induced expression of iNOS in human MCF7 cells at 10 uM by Western blot analysis; format: functional, cell-based; in short: as §1
[6] = test system: MCF7; assay: Blockade of TNF-alpha-induced COX2 induction in human MCF7 cells by Western blot analysis; format: functional, cell-based
In short: (§2)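 MCF-7 cells plated at 70% confluence and incubated overnight at 37 °C. Pretreated 30 min with compounds in DMSO (final DMSO 0.001%), then stimulated with TNF-α (20 ng mL-1) for 24 h. Total lysates in NP-40 lysis buffer were resolved by 10% SDS-PAGE and immunoblotted with specific antibodies (1:1000, overnight, 4 °C). ECL detection with α-tubulin as loading control.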

[7] = test system: MCF7; assay: Induction of apoptosis in human MCF7 cells assessed as down regulation of cIAP1 by Western blot analysis; format: functional, cell-based; in short: as §2
[8] = test system: MCF7; assay: Induction of apoptosis in human MCF7 cells assessed as down regulation of cIAP2 by Western blot analysis; format: functional, cell-based; in short: as §2
[9] = test system: MCF7; assay: Induction of apoptosis in human MCF7 cells assessed as suppression of MMP9 by Western blot analysis; format: functional, cell-based; in short: as §2

| Compound | IC50 [1] [nM] | IC50 [2] [nM] | Activity [3] | Activity [4] | Activity [5] | Activity [6] | Activity [7] | Activity [8] | Activity [9] |
| --- | --- | --- | --- | --- | --- | --- | --- | --- | --- |
| COc1cc2c(cc1OC)[C@]1(O)C(=O)c3c(O)cc4c(c3O[C@@H]1CO2)C=CC(C)(C)O4 | 190 | 4210 |  |  |  |  |  |  |  |
| COc1c(C/C=C(\C)CCC=C(C)C)c(O)cc(CCc2ccccc2)c1C(=O)O | 1130 | 2440 |  |  |  |  |  |  |  |
| CC(C)=CCC/C(C)=C/Cc1c(O)cc(CCc2ccccc2)c(C(=O)O)c1O | 1560 | 3140 |  |  |  |  |  |  |  |
| COC1=CC(=O)[C@]2(C=C1OC)OC[C@H]1Oc3c(ccc4c3C=CC(C)(C)O4)C(=O)[C@H]12 [AMORPHISPIRONONE] | 7390 | 13900 |  |  |  |  |  |  |  |
| CC1=C(O)C(=O)C=C2C1=CC=C1[C@@]2(C)CC[C@@]2(C)[C@@H]3C[C@](C)(C(=O)O)CC[C@]3(C)CC[C@]12C [CELASTROL] | 150 | 300 |  |  |  |  |  |  |  |
| COc1cc2c(cc1OC)[C@@H]1C(=O)c3ccc4c(c3O[C@@H]1CO2)C=CC(C)(C)O4 [DEGUELIN] | 220 | 1750 |  |  |  |  |  |  |  |
| COc1cc2c(cc1OC)[C@]1(O)C(=O)c3ccc4c(c3O[C@@H]1CO2)C=CC(C)(C)O4 [TEPHROSIN] | 110 | 2000 | Dose-dependent effect | Active | Active | Active | Active | Active | Active |

Continued, in another order:

| IC50 [1] [nM] | IC50 [2] [nM] | Compound | Activity [3] | Activity [4] | Activity [5] | Activity [6] | Activity [7] | Activity [8] | Activity [9] |
| --- | --- | --- | --- | --- | --- | --- | --- | --- | --- |
| 2120 | 7650 | COC1=CC(=O)[C@]2(C=C1OC)OC[C@H]1Oc3c4c(cc(O)c3C(=O)[C@H]12)OC(C)(C)C=C4 | Dose-dependent effect | Active | Active | Active | Active | Active | Active |
| 1750 | 3020 | COc1c(CC=C(C)C)c(O)cc(CCc2ccccc2)c1C(=O)O |  |  |  |  |  |  |  |
| 840 | 4170 | COc1cc(CCc2ccccc2)c(C(=O)O)c(O)c1CC=C(C)C [AMORFRUTIN A] | Dose-dependent effect | Active | Active |  |  |  |  |
| 260 | 680 | CC(C)=CCC/C(C)=C/Cc1c(O)cc(/C=C/c2ccccc2)cc1O [AMORPHASTILBOL] |  |  |  |  |  |  |  |
| 1030 | 1830 | CC(C)=CCC/C(C)=C/Cc1c(O)ccc(C(=O)/C=C/c2ccc(O)cc2)c1O [XANTHOANGELOL] |  |  |  |  |  |  |  |
